# Assay results as given in the M2OR odorant receptor database.
# Tests used:
# Details in all cases: stereoisomer not certain
# OR1A1 (Homo sapiens) = target: T1, OR1A1 (Homo sapiens) (UniProt Q9P1Q5)
# T1 sequence (whole entry): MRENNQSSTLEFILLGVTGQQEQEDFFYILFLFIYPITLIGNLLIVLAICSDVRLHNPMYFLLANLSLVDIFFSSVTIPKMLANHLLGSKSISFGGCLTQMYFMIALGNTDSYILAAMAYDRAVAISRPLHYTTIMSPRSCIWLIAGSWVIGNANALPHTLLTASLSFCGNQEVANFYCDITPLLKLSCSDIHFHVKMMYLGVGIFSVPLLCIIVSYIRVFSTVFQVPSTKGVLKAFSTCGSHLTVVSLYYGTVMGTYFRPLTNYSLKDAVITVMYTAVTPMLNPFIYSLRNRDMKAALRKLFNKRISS
# How it was run: (§1)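 Values were gathered from published papers (main text and supplementary material), with extra details requested from the original authors when needed, and checked for typos and inconsistencies. Each receptor–molecule pair is called responsive (active) if the original authors judged the measured signal statistically different from baseline, and non-responsive (inactive) otherwise. Assay methods varied by source, often transient mammalian cell-line luciferase assays. Recorded details include cell line, G-protein, co-transfected protein and tags.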
# OR13H1 (Homo sapiens) = target: T2, OR13H1 (Homo sapiens) (UniProt Q8NG92)
# T2 sequence (whole entry): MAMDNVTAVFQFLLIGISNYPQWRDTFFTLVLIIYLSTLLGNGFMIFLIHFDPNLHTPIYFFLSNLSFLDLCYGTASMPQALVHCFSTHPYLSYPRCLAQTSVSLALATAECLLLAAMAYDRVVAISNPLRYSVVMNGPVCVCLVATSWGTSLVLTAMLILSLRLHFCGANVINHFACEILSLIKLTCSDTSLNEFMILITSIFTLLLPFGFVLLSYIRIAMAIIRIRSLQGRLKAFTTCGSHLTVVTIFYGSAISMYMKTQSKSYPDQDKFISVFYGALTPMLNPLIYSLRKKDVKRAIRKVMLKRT
# How it was run: as §1
# OR13J1 (Homo sapiens) = target: T3, OR13J1 (Homo sapiens) (UniProt Q8NGT2)
# T3 sequence (whole entry): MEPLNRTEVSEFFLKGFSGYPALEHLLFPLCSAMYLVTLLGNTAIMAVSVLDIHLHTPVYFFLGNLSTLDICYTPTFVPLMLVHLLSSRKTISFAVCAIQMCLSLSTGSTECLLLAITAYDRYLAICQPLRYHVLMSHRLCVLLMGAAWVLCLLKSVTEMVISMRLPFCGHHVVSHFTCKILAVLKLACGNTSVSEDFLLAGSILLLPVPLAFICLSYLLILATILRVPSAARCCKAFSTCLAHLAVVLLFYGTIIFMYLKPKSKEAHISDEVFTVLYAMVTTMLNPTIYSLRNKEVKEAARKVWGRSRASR
# How it was run: as §1
# OR14A16 (Homo sapiens) = target: T4, OR14A16 (Homo sapiens) (UniProt Q8NHC5)
# T4 sequence (whole entry): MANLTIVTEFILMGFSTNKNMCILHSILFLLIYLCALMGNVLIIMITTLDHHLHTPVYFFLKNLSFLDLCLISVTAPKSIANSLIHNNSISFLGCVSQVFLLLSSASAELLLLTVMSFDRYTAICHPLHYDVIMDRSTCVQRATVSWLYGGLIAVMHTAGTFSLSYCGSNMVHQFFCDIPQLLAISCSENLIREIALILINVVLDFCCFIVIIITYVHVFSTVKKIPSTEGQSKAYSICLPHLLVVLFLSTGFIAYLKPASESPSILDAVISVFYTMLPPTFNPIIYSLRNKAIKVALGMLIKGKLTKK
# How it was run: as §1
# OR14A2 (Homo sapiens) = target: T5, OR14A2 (Homo sapiens) (UniProt Q96R54)
# T5 sequence (whole entry): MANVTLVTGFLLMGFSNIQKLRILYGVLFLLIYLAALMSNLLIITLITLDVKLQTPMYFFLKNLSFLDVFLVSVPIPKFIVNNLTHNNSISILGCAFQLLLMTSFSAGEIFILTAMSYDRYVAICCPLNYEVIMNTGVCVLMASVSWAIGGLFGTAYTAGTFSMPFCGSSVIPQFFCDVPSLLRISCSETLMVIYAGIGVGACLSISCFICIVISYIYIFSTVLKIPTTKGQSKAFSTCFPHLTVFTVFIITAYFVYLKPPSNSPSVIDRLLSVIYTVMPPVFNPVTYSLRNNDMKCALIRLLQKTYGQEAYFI
# How it was run: as §1
# OR14C36 (Homo sapiens) = target: T6, OR14C36 (Homo sapiens) (UniProt Q8NHC7)
# T6 sequence (whole entry): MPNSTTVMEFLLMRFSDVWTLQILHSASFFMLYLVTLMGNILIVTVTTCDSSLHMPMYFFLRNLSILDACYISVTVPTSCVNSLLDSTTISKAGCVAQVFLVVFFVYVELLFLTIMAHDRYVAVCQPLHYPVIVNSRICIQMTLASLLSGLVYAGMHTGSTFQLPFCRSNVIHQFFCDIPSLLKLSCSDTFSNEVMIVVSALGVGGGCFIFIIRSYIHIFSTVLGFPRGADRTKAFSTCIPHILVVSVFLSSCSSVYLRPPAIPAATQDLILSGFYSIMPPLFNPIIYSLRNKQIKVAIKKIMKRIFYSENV
# How it was run: as §1
# OR14I1 (Homo sapiens) = target: T7, OR14I1 (Homo sapiens) (UniProt A6ND48)
# T7 sequence (whole entry): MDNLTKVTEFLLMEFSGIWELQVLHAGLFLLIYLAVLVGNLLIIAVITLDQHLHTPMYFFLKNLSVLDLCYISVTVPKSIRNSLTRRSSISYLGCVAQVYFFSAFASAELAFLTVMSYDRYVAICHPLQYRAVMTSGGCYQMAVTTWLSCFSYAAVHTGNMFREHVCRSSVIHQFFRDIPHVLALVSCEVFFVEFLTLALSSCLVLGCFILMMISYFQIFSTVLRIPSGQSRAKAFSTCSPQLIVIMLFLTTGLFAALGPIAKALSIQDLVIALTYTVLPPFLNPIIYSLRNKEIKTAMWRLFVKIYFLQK
# How it was run: as §1
# OR14J1 (Homo sapiens) = target: T8, OR14J1 (Homo sapiens) (UniProt Q9UGF5)
# T8 sequence (whole entry): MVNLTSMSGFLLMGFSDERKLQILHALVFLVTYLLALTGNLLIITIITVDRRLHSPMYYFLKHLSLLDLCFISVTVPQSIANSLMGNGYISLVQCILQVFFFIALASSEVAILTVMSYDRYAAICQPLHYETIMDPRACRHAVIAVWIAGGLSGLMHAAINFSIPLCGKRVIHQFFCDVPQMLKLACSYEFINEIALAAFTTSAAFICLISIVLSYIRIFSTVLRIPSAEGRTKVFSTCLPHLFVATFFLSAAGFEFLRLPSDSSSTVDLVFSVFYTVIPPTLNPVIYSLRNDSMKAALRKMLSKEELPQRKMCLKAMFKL
# How it was run: as §1
# OR14K1 (Homo sapiens) = target: T9, OR14K1 (Homo sapiens) (UniProt Q8NGZ2)
# T9 sequence (whole entry): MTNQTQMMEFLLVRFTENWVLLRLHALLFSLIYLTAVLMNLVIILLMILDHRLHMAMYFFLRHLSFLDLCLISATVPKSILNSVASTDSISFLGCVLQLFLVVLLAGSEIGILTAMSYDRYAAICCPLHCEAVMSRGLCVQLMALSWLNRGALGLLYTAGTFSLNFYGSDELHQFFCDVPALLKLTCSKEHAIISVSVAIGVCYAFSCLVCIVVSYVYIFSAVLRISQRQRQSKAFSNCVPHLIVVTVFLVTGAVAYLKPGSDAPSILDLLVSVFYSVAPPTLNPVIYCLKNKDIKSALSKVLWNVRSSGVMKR
# How it was run: as §1
smiles,measurement,setting,value
CCCCC(CC)CCC(=O)O (configuration not stated),odorant receptor agonist call,OR1A1 (Homo sapiens),inactive
CC(=O)c1ccc(C)cc1,odorant receptor agonist call,OR1A1 (Homo sapiens),inactive
CCCCCC(S)C(C)CO (configuration not stated),odorant receptor agonist call,OR13H1 (Homo sapiens),inactive
same,odorant receptor agonist call,OR13J1 (Homo sapiens),inactive
same,odorant receptor agonist call,OR14A16 (Homo sapiens),inactive
same,odorant receptor agonist call,OR14A2 (Homo sapiens),inactive
same,odorant receptor agonist call,OR14C36 (Homo sapiens),inactive
same,odorant receptor agonist call,OR14I1 (Homo sapiens),inactive
same,odorant receptor agonist call,OR14J1 (Homo sapiens),inactive
same,odorant receptor agonist call,OR14K1 (Homo sapiens),inactive
same,odorant receptor agonist call,OR1A1 (Homo sapiens),inactive
CCCCOC=O,odorant receptor agonist call,OR1A1 (Homo sapiens),inactive
CCc1ccc(O)cc1,odorant receptor agonist call,OR1A1 (Homo sapiens),inactive
C1CCNC1,odorant receptor agonist call,OR1A1 (Homo sapiens),inactive
CCCCCC(C)O (configuration not stated),odorant receptor agonist call,OR1A1 (Homo sapiens),inactive
CC(=O)OCc1ccccc1,odorant receptor agonist call,OR1A1 (Homo sapiens),active
CC1=C(O)C(=O)C(C)O1 (configuration not stated),odorant receptor agonist call,OR13H1 (Homo sapiens),inactive
same,odorant receptor agonist call,OR13J1 (Homo sapiens),inactive
same,odorant receptor agonist call,OR14A16 (Homo sapiens),inactive
same,odorant receptor agonist call,OR14A2 (Homo sapiens),inactive
same,odorant receptor agonist call,OR14C36 (Homo sapiens),inactive
same,odorant receptor agonist call,OR14I1 (Homo sapiens),inactive
same,odorant receptor agonist call,OR14J1 (Homo sapiens),inactive
same,odorant receptor agonist call,OR14K1 (Homo sapiens),inactive
same,odorant receptor agonist call,OR1A1 (Homo sapiens),inactive
CSC,odorant receptor agonist call,OR1A1 (Homo sapiens),inactive
CCCCCCC=CCCC=O,odorant receptor agonist call,OR13H1 (Homo sapiens),inactive
same,odorant receptor agonist call,OR13J1 (Homo sapiens),inactive
same,odorant receptor agonist call,OR14A16 (Homo sapiens),inactive
same,odorant receptor agonist call,OR14A2 (Homo sapiens),inactive
same,odorant receptor agonist call,OR14C36 (Homo sapiens),inactive
same,odorant receptor agonist call,OR14I1 (Homo sapiens),inactive
same,odorant receptor agonist call,OR14J1 (Homo sapiens),inactive
same,odorant receptor agonist call,OR14K1 (Homo sapiens),inactive
same,odorant receptor agonist call,OR1A1 (Homo sapiens),inactive
CC=Cc1ccc(OC)cc1,odorant receptor agonist call,OR1A1 (Homo sapiens),active
CC(CO)CS (configuration not stated),odorant receptor agonist call,OR13H1 (Homo sapiens),inactive
same,odorant receptor agonist call,OR13J1 (Homo sapiens),inactive
same,odorant receptor agonist call,OR14A16 (Homo sapiens),inactive
same,odorant receptor agonist call,OR14A2 (Homo sapiens),inactive
same,odorant receptor agonist call,OR14C36 (Homo sapiens),inactive
same,odorant receptor agonist call,OR14I1 (Homo sapiens),inactive
same,odorant receptor agonist call,OR14J1 (Homo sapiens),active
same,odorant receptor agonist call,OR14K1 (Homo sapiens),inactive
same,odorant receptor agonist call,OR1A1 (Homo sapiens),inactive
CCCC(S)CCOC(C)=O (configuration not stated),odorant receptor agonist call,OR13H1 (Homo sapiens),inactive
same,odorant receptor agonist call,OR13J1 (Homo sapiens),inactive
same,odorant receptor agonist call,OR14A16 (Homo sapiens),inactive
same,odorant receptor agonist call,OR14A2 (Homo sapiens),inactive
same,odorant receptor agonist call,OR14C36 (Homo sapiens),inactive
same,odorant receptor agonist call,OR14I1 (Homo sapiens),inactive
same,odorant receptor agonist call,OR14J1 (Homo sapiens),inactive
same,odorant receptor agonist call,OR14K1 (Homo sapiens),inactive
same,odorant receptor agonist call,OR1A1 (Homo sapiens),active
CCC=CCCOC(C)=O,odorant receptor agonist call,OR1A1 (Homo sapiens),inactive
CCCCCC=CC=O,odorant receptor agonist call,OR1A1 (Homo sapiens),inactive
C=CC(=O)CC,odorant receptor agonist call,OR1A1 (Homo sapiens),inactive
CCCCCCCC1CCCC(=O)O1 (configuration not stated),odorant receptor agonist call,OR1A1 (Homo sapiens),inactive
CCOC(C)=O,odorant receptor agonist call,OR1A1 (Homo sapiens),inactive
CC(=O)c1c(C)c([N+](=O)[O-])c(C(C)(C)C)c([N+](=O)[O-])c1C,odorant receptor agonist call,OR13H1 (Homo sapiens),inactive
same,odorant receptor agonist call,OR13J1 (Homo sapiens),inactive
same,odorant receptor agonist call,OR14A16 (Homo sapiens),inactive
same,odorant receptor agonist call,OR14A2 (Homo sapiens),inactive
same,odorant receptor agonist call,OR14C36 (Homo sapiens),inactive
same,odorant receptor agonist call,OR14I1 (Homo sapiens),inactive
same,odorant receptor agonist call,OR14J1 (Homo sapiens),inactive
same,odorant receptor agonist call,OR14K1 (Homo sapiens),inactive
same,odorant receptor agonist call,OR1A1 (Homo sapiens),inactive
CCCCCC(=O)C(C)C(C)=O (configuration not stated),odorant receptor agonist call,OR13H1 (Homo sapiens),inactive
same,odorant receptor agonist call,OR13J1 (Homo sapiens),inactive
same,odorant receptor agonist call,OR14A16 (Homo sapiens),inactive
same,odorant receptor agonist call,OR14A2 (Homo sapiens),inactive
same,odorant receptor agonist call,OR14C36 (Homo sapiens),inactive
same,odorant receptor agonist call,OR14I1 (Homo sapiens),inactive
same,odorant receptor agonist call,OR14J1 (Homo sapiens),inactive
same,odorant receptor agonist call,OR14K1 (Homo sapiens),inactive
same,odorant receptor agonist call,OR1A1 (Homo sapiens),active
